According to ChEMBL document CHEMBL1138888, “Activity of and initial mechanistic studies on a novel antileishmanial agent identified through in silico pharmacophore development and database searching” (J Med Chem, 2006):
pIC50: −log10 of the molar value. Active and inactive are the calls of the source. No cut-off for these calls is given here.

Columns and labels:
Leishmania donovani [1] = test: Antileishmanial activity against Leishmania donovani axenic amastigotes; assay type: functional, organism-based
Method in brief: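 L. donovani axenic amastigotes (MHOM/SD/62/1S-CL2D), adapted from promastigotes and kept at 37 °C in amastigote medium. 6 × 10^4 cells per well, 2-fold compound dilution series, 3 days at 37 °C in 5% CO2. Growth read by tetrazolium (CellTiter) absorbance at 490 nm. IC50 taken from a four-parameter dose-response fit; three or more separate experiments, error given as SD.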

Vero = test: Antiproliferative activity against Vero cell; assay type: functional, cell-based; conditions: Chlorocebus sabaeus
Method in brief: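 Vero cells grown in alpha-MEM with Glutamax-I, 10% heat-inactivated FBS, penicillin/streptomycin. 1 × 10^3 cells per well seeded with compounds over a 2-fold dilution series, run like the amastigote assay: 3 days at 37 °C, humidified, 5% CO2. Growth read by tetrazolium (CellTiter) absorbance at 490 nm. IC50 from four-parameter dose-response fit; three or more separate experiments.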

Leishmania mexicana [2] = test: Reduction in Leishmania mexicana infection in mouse J774 macrophage at 25 nM; assay type: functional; design: scale not given: the % may be the effect or the level left
Method in brief: (§1)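 J774 macrophages (1 × 10^5 per well) allowed to adhere overnight, then infected with 1 × 10^6 L. mexicana promastigotes (MNYC/BCZ/62/M379) overnight at 33 °C. After washing, treated with compound or 1% DMSO vehicle for 3 days at 33 °C, methanol-fixed and Giemsa-stained. Percent reduction of infection is relative to controls; average ± range of two experiments.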

Leishmania mexicana [3] = test: Reduction in Leishmania mexicana infection in mouse J774 macrophage at 50 nM; assay type: functional; design: scale not given: the % may be the effect or the level left; method in brief: as §1
Leishmania mexicana [4] = test: Reduction in Leishmania mexicana infection in mouse J774 macrophage at 125 nM; assay type: functional; design: scale not given: the % may be the effect or the level left; method in brief: as §1
Leishmania donovani [5] = test: Cell cycle arrest in Leishmania donovani promastigotes by accumulation at G2/S phase at 2 uM; assay type: functional, organism-based; conditions: in the assay text read “G2/M phase” for “G2/S phase”
Method in brief: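 L. donovani promastigotes at 5 × 10^6 cells/mL in RPMI-based promastigote medium with 10% HI-FBS, treated or given vehicle (1% DMSO) for 2 days at 25 °C. Cells then methanol-fixed and stained with propidium iodide (10 µg/mL) with Triton X-100 and RNase A. DNA content per cell measured by flow cytometry; histograms representative of three experiments.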

Leishmania sp. = test: Inhibition of Leishmania tarentolae tubulin assembly; assay type: functional
Method in brief: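 Purified L. tarentolae tubulin at 1.5 mg/mL in […] pH 6.9 with 1 mM MgCl2, 1 mM EGTA, 10% DMSO and 1 mM GTP, incubated at 30 °C with or without compound (2 or 20 µM tested). Assembly followed as turbidity at 351 nm.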

Leishmania mexicana [6] = test: Reduction in Leishmania mexicana infection in mouse J774 macrophage at 2 uM; assay type: functional; design: scale not given: the % may be the effect or the level left; method in brief: as §1
Leishmania mexicana [7] = test: Reduction in Leishmania mexicana infection in mouse J774 macrophage at 4 uM; assay type: functional; design: scale not given: the % may be the effect or the level left; method in brief: as §1
Leishmania mexicana [8] = test: Reduction in Leishmania mexicana infection in mouse J774 macrophage at 8 uM; assay type: functional; design: scale not given: the % may be the effect or the level left; method in brief: as §1
Leishmania donovani [9] = test: Reduction in Leishmania donovani load in infected BALB/c mouse at 50 mg/kg/day, ip; assay type: functional; conditions: route intraperitoneal
Method in brief: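 BALB/c mice, 12 weeks old, infected i.v. (tail vein) with 1 × 10^7 hamster-spleen-derived L. donovani amastigotes. After 7 days, dosed i.p. daily for 5 days in 0.5% methylcellulose/0.1% Tween-80/10% DMSO in water; vehicle controls run. Killed 4 days after treatment. Liver burden scored as LDUs from Giemsa-stained smears; mean ± SD of five mice.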

Row | Compound | pIC50 (Leishmania donovani [1]) | also measured
1 | O=S(=O)(Nc1ccc(Oc2ccc(C(F)(F)F)cc2)cc1)c1cc(Cl)c(Cl)cc1Cl | 4.60 | –
2 | COc1ccc([N+](=O)[O-])c(OC)c1C(=O)NCCCn1ccnc1 | < 4.00 | –
3 | CSc1cccc(-n2c(S)nnc2CCc2ccc(O)cc2)c1 | < 4.00 | –
4 | COc1cc(C2SCCS2)cc(Br)c1Oc1cc(C)c(C(F)(F)F)cc1[N+](=O)[O-] | < 4.00 | –
5 | CCCCN(CCCC)c1c([N+](=O)[O-])cc(S(=O)(=O)Nc2ccc(F)cc2)cc1[N+](=O)[O-] | 5.25 | –
6 | O=S(=O)(c1ccc(Cl)cc1)N1CCCN(Cc2ccc(Cl)cc2Cl)CC1 | 4.14 | –
7 | CCCCN(CCCC)c1c([N+](=O)[O-])cc(S(=O)(=O)Nc2cccc(F)c2)cc1[N+](=O)[O-] | 5.24 | –
8 | Cc1cc(Sc2nnc3oc(O)cc(C)c2-3)c(C)cc1Cl | 4.41 | –
9 | O=C(O)c1ccccc1C(=O)NCCNc1ccc(C(F)(F)F)cn1 | < 4.00 | –
10 | CCCN(CCC)c1c([N+](=O)[O-])cc(S(=O)(=O)Nc2cccc(F)c2)cc1[N+](=O)[O-] | 5.60 | –
11 | Cc1cc(C(=O)O)c(Sc2nccn2-c2ccc(Cl)cc2Cl)nc1C#N | 4.68 | –
12 | COc1ccc(CCNc2ccc(C(F)(F)F)cc2[N+](=O)[O-])cc1OC | < 4.00 | –
13 | Cc1cc(S(=O)(=O)c2c([N+](=O)[O-])cc(C(F)(F)F)cc2[N+](=O)[O-])c(Cl)cc1Cl | 5.64 | pIC50 (Vero): 4.62
14 | O=C(CSCc1cccc(C(F)(F)F)c1)c1ccc(OCc2ccc(F)cc2)cc1 | < 4.00 | –
15 | O=C1NC(=O)c2c1ccc(Sc1c(Cl)cccc1Cl)c2[N+](=O)[O-] | 4.22 | –
16 | COc1ccccc1NC(=O)CSCc1cnc(C)c(O)c1O | < 4.00 | –
17 | Cc1cc(C)c(-n2nnnc2SCc2ccc(C(F)(F)F)cc2)c(C)c1 | 4.49 | –
18 | C[C@@H]1[C@H](O)[C@@H](C)/C=C/C=C/C=C/C=C/C=C/C=C/C=C/[C@H](O[C@@H]2O[C@H](C)[C@@H](O)[C@H](N)[C@@H]2O)C[C@@H]2O[C@](O)(C[C@@H](O)C[C@@H](O)[C@H](O)CC[C@@H](O)C[C@@H](O)CC(=O)O[C@H]1C)C[C@H](O)[C@H]2C(=O)O [AMPHOTERICIN B] | – | Activity (Leishmania mexicana [2]): 44%; Activity (Leishmania mexicana [3]): 76%; Activity (Leishmania mexicana [4]): 96%
19 | Cc1nc(-c2ccc(S(=O)(=O)Nc3ccc(Br)cc3Cl)s2)cs1 | 4.18 | –
20 | OC(CNCc1ccc(Cl)cc1Cl)Cn1c(-c2ccc(F)cc2)cc2ccccc21 (stereo not drawn) | 4.43 | –
21 | CC(=O)c1ccc(OCc2ccc(Cl)c(Cl)c2)c([N+](=O)[O-])c1 | < 4.00 | –
22 | Cc1cc(Sc2c([N+](=O)[O-])cc(C(F)(F)F)cc2[N+](=O)[O-])c(Cl)cc1Cl | 6.30 | pIC50 (Vero): 5.28; Activity (Leishmania donovani [5]): inactive; Activity (Leishmania sp.): inactive; Activity (Leishmania mexicana [6]): 13%; Activity (Leishmania mexicana [7]): 43%; Activity (Leishmania mexicana [8]): 68%; Activity (Leishmania donovani [9]): 1583
23 | O=[N+]([O-])c1ccc(Oc2c(Cl)cccc2Cl)c(Cl)c1Oc1c(Cl)cccc1Cl | 4.10 | –
